The record followed here is PubChem BioAssay.

The nature of test [1]: inhibitors of TNFa-induced NFkB p65 translocation, primary screen, imaging, HUVEC, MLSMR starter and 10KST1 sets (AID 438;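 active = inhibition above 20% together with a positive visual image hit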;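 also: compound added about 3h40 before a 20 min TNFalpha stimulation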;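 as to inhibition: signal is the nuclear over cytoplasmic p65 intensity ratio per well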). The settings on record: HUVEC TNFa-induced p65 nuclear translocation; cell count: measured here: nuclei count (cytotoxicity indicator), at 2.08 µM; inhibition: at 2 µM, stronger effect = higher value, 0% TNFa-plus-vehicle, 100% no-TNFa wells.
Test [2] in a line: reduction of polyQ htt aggregates in cells – imaging, exon1htt(103Q)mCFP cells, high-content imaging, primary screen (AID 483;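 active = visual image review flags a hit and inhibition of aggregation exceeds 20%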;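 also: compound exposure lasted 3 days before fixation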;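 as to nuclei count: percent of the per-plate median nuclei count of sample wells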). Conditions: exon1htt(103Q)mCFP cell line, aggregate imaging, at 2 µM; inhibition of aggregation: stronger effect = higher value; nuclei count: measured here: cell count, toxicity.
The nature of test [3]: endothelial E-selectin expression blockers – imaging, HUVEC, immunofluorescence, MLSMR starter and 10KST1 sets, primary screen (AID 487).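 As to inhibition: signal is fraction of cell area covered by stained E-selectin grains.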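 As to nuclei count: 100% = median nuclei count of all wells on the same plate.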 Conditions: HUVEC TNFalpha-induced E-selectin immunofluorescence imaging, at 2 µM; inhibition: stronger effect = higher value; nuclei count: measured here: cell number, toxicity.
For test [4], the target named is Voltage-gated potassium channel subunit beta-2 (Rattus norvegicus) (UniProt P62483). Nature of the test: inhibitors of rat Kvbeta2 reductase activity – biochemical, NADPH fluorescence, primary screen (AID 622;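 active = fluorescence slope higher than the sample average by over 3 SD, cut at about -0.22 in these data, passing the limit was not always enough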;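 also: slope of raw intensity against log time taken from 70 to 1610 s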). Conditions: recombinant KvBeta, 4-cyanobenzaldehyde reduction, at 10 µM, stronger effect = higher value.
Test [5] shares this target. The test can be described thus: enhancers of rat Kvbeta2 NADPH turnover – biochemical, NADPH fluorescence, primary screen (AID 623;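 active = NADPH fluorescence slope more negative than the mean of all samples by about 3 SD, 99.7% confidence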;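 also: fluorescence intensity change per second fitted from 20 to 320 s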). Conditions: Recombinant KvBeta, NADPH fluorescence decrease slope, 10 min; at 10 µM; stronger effect = lower value.
Test [6] addresses Muscarinic acetylcholine receptor M4 (Homo sapiens) (UniProt P08173). Nature of the test: M4-linked GIRK flux change, two-sided – cell-based, HEK293 M4/GIRK, thallium flux, BTC-AM, M4 allosteric agonist project, primary screen (AID 625;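 active = fluorescence slope after compound addition differing from the mean of all tested samples at 99.7% confidence, mostly higher but some lower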;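 also: thallium influx through GIRK channels coupled to M4 in HEK293 cells with BTC-AM dye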). Conditions: at 10 µM, actives lie on both sides. In short, it runs like this:
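Assay system: HEK293 cells with M4 receptor and GIRK channels / Controls: carbachol and DMSO controls / Schedule: 1 h dye loading, 2 min kinetic read / Technique: kinetic fluorescence with BTC-AM dye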

Test [7] is described as follows: blockers of RIG-like receptor reporter activation – cell-based, Sendai virus stimulus, luciferase, 10K MLSCN set, TLR/RLR signaling modifier project, primary screen (AID 602276;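 active = inhibition at or above 50% at 10 µM; inactive = inhibition below 50%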;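 also: firefly luciferase from ISG56 promoter only with Renilla not read in this screen; 0% = Sendai virus plus DMSO and 100% = medium plus DMSO without virus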). The settings on record: HEK293 RL24 IRF3 luciferase reporter, at 10 µM, stronger effect = higher value. A general note: In a reporter assay the amount or activity of a reporter protein is the signal.

A short description of test [8]: TLR3 IRF3 reporter activation blockers – cell-based, poly I:C stimulus, luciferase, 10K MLSCN set, primary screen (AID 602277;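 active = inhibition of the reporter signal at or above 50%; inactive = inhibition below 50%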). The settings on record: HEK293-TLR3 RL24 IRF3 luciferase reporter, at 10 µM, stronger effect = higher value.

The source made the active and inactive calls.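 The calls were made as follows, unless noted: active = visually confirmed hit in the image check and inhibition above 20%; inconclusive = visually confirmed hit but inhibition not above 20%; inactive = no visual hit in the image check.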

Sequence of Muscarinic acetylcholine receptor M4 (Homo sapiens) (P08173 whole entry, looked up): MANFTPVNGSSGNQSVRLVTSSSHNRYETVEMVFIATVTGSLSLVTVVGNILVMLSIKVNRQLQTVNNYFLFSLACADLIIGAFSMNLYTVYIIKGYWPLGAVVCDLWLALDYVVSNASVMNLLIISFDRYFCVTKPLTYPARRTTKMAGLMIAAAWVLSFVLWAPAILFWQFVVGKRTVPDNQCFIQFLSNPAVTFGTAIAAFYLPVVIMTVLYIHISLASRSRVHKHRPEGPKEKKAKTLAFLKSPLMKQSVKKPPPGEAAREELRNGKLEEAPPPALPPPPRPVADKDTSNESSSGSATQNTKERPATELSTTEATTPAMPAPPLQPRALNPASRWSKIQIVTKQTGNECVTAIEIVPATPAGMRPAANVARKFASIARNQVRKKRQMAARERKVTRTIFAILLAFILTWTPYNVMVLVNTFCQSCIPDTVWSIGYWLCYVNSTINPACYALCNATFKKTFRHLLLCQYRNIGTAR
Sequence of Voltage-gated potassium channel subunit beta-2 (Rattus norvegicus) (P62483 whole entry, looked up): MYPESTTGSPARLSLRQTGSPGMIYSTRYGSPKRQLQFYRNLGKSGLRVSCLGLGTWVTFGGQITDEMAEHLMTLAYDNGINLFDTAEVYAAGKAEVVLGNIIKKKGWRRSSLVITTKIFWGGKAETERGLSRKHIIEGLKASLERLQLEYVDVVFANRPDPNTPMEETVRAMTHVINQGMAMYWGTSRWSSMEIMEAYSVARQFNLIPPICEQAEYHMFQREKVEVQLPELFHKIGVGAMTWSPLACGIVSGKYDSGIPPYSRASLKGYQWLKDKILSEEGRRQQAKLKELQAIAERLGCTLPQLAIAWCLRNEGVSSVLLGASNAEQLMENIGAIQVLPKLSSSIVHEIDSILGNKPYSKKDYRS

A word on the inhibition: it is the change of the read-out against control, counted positive when it falls. Take `CCc1nc(C)c(-c2ccccc2)c(=O)[nH]1`: the cell count in test [1] was 211. Besides, the inhibition in test [1] is 0.8% (inactive); in test [3], -99.3% (inactive); in test [7], -0.853% (inactive); in test [8] it was 3.2% (inactive). Further, the inhibition of aggregation in test [2] was 5.5% (inactive). For the same compound, the nuclei count in test [2] is 97.2%; in test [3] it was 102%. Besides, the fluorescence slope was -0.567 (inactive) in test [4] and 0.00452 (inactive) in test [6]. Further, the NADPH fluorescence slope in test [5] is -7.1e-06 (inactive).

As to `CCNC(=O)CC1C(=O)N(c2ccc(F)cc2)C(=O)N1CCC(C)C` (centres undefined), the cell count in test [1] worked out at 357. The inhibition in test [1] is -10.8% (inactive); in test [3], -21.1% (inactive); in test [7] it was 4.4% (inactive); in test [8], 15.9% (inactive). Moreover, the inhibition of aggregation in test [2] is 17.4% (inactive). Also, the figures for the nuclei count in test [2] and in test [3] were 92.3% and 106%, respectively. For the same compound, the fluorescence slope in test [4] is -0.525 (inactive); in test [6], 0.00457 (inactive). The NADPH fluorescence slope in test [5] was -5.9e-06 (inactive).

As to `Cc1ccc(NCc2nnc(SCC(=O)NCc3ccco3)n2CC2CCCO2)cc1Cl` (centres undefined), in test [1], the cell count was found to be 331. The inhibition was -11.8% (inactive) in test [1], 4.6% (inactive) in test [3], -1.38% (inactive) in test [7] and -3.61% (inactive) in test [8]. The inhibition of aggregation in test [2] was 13.3% (inactive). In addition, the results for the nuclei count in test [2] and in test [3] were 80.1% and 106%, respectively. In addition, the results for the fluorescence slope in test [4] and in test [6] were -0.505 (inactive) and 0.00472 (inactive), respectively. The NADPH fluorescence slope in test [5] was 2.3e-05 (inactive).

On to `COc1ccccc1NC(=O)CC(NCc1ccccc1)C(=O)O` (centres undefined), for which the cell count in test [1] worked out at 405. Also, the inhibition was -8.3% (inactive) in test [1], 14.4% (inactive) in test [3], 8.88% (inactive) in test [7] and 5.77% (inactive) in test [8]. The inhibition of aggregation in test [2] was -9.7% (inactive). Besides, the nuclei count in test [2] turned out to be 63.1%; in test [3], 100%. The fluorescence slope in test [4] is -0.223 (inactive); in test [6] it was 0.00589 (inactive). Moreover, in test [5], the NADPH fluorescence slope was -1.3e-05 (inactive).

On to `O=C(NCc1n[nH]c(=S)n1-c1ccc(F)cc1)c1ccco1`, for which the cell count in test [1] turned out to be 711. Moreover, the inhibition was -16.8% (inactive) in test [1], -72.4% (inactive) in test [3], 12.1% (inactive) in test [7] and 13.9% (inactive) in test [8]. For the same compound, in test [2], the inhibition of aggregation was -0.3% (inactive). Further, the nuclei count is 102% in test [2] and 126% in test [3]. Also, the results for the fluorescence slope in test [4] and in test [6] were -0.463 (inactive) and 0.00529 (inactive), respectively. In addition, in test [5], the NADPH fluorescence slope is -2.7e-05 (inactive).

For `COc1ccc(CCNC(=O)C2CCN(Cc3nc(-c4cccc(Cl)c4)oc3C)CC2)cc1OC`, the cell count in test [1] turned out to be 400. The inhibition is 6% (inactive) in test [1], -12.2% (inactive) in test [3], 6.77% (inactive) in test [7] and -17.9% (inactive) in test [8]. Also, in test [2], the inhibition of aggregation is 17.8% (inactive). The nuclei count came to 94.3% in test [2] and 86.6% in test [3]. The values for the fluorescence slope in test [4] and in test [6] were -0.584 (inactive) and 0.00471 (inactive), respectively. Moreover, the NADPH fluorescence slope in test [5] is -1.7e-05 (inactive).

On to `CCCC(O)(CCN(C)C)c1ccc(OC)cc1` (centres undefined), for which the cell count in test [1] is 701. Also, the inhibition in test [1] is 6.7% (inactive); in test [3], -50.6% (inactive); in test [7], 21.2% (inactive); in test [8] it was 29.6% (inactive). The inhibition of aggregation in test [2] is 18.4% (inactive). Besides, the nuclei count in test [2] was determined as 95.2%; in test [3], 87.3%. The fluorescence slope in test [4] is -0.543 (inactive); in test [6], 0.00506 (inactive). Moreover, the NADPH fluorescence slope in test [5] is -8.4e-06 (inactive).

For the compound `CCC(=O)N1CCCc2cc(S(=O)(=O)N3CCCc4ccccc43)ccc21`, in test [1], the cell count is 684. For the same compound, the inhibition in test [1] is 2.1% (inactive); in test [3], -142% (inactive); in test [7], 20% (inactive); in test [8] it was 34% (inactive). Moreover, the inhibition of aggregation in test [2] was -1.8% (inactive). Moreover, the results for the nuclei count in test [2] and in test [3] were 100% and 125%, respectively. For the same compound, the fluorescence slope was -0.552 (inactive) in test [4] and 0.00501 (inactive) in test [6]. Moreover, the NADPH fluorescence slope in test [5] is 3.3e-05 (inactive).

Take `C=CCC(NCc1ccco1)c1ccc(OC)cc1OC` (centres undefined): the cell count in test [1] stood at 697. The inhibition in test [1] was 7.5% (inactive); in test [3] it was -94.5% (inactive); in test [7], 12.6% (inactive); in test [8], 18.9% (inactive). The inhibition of aggregation in test [2] was 4.4% (inactive). Also, the nuclei count in test [2] was 110%; in test [3], 108%. Further, the results for the fluorescence slope in test [4] and in test [6] were -0.597 (inactive) and 0.00584 (inactive), respectively. Besides, the NADPH fluorescence slope in test [5] is 2.3e-05 (inactive).

On to `Cc1ccc(-c2ccc(/C=N/n3cnnc3)o2)cc1Cl`, for which the cell count in test [1] turned out to be 432. Moreover, the inhibition in test [1] is -1.5% (inactive); in test [3], 10.4% (inactive); in test [7] it was 3.11% (inactive); in test [8], -7.7% (inactive). Besides, in test [2], the inhibition of aggregation is 2.7% (inactive). Also, the nuclei count was found to be 85.3% in test [2] and 110% in test [3]. Besides, the figures for the fluorescence slope in test [4] and in test [6] were -0.555 (inactive) and 0.00662 (inactive), respectively. The NADPH fluorescence slope in test [5] was -1.9e-05 (inactive).

As to `Cc1ccc(-c2nn3c(=O)c(C)nnc3s2)cc1`, the cell count in test [1] was found to be 571. For the same compound, the inhibition in test [1] is -19.6% (inactive); in test [3], 3.6% (inactive); in test [7], -12.3% (inactive); in test [8], -53.9% (inactive). In addition, the inhibition of aggregation in test [2] is -0.2% (inactive). The nuclei count came to 98.1% in test [2] and 108% in test [3]. Also, the values for the fluorescence slope in test [4] and in test [6] were -0.309 (inactive) and 0.0056 (inactive), respectively. Moreover, the NADPH fluorescence slope in test [5] was -4.6e-06 (inactive).

On to `Nc1nc(C2C(=O)CCCC2=O)cs1`, for which the cell count in test [1] is 391. Also, the inhibition in test [1] was -16.3% (inactive); in test [3], -93.1% (inactive); in test [7], 8.39% (inactive); in test [8] it was 2.35% (inactive). Further, the inhibition of aggregation in test [2] is -1.6% (inactive). Also, the nuclei count worked out at 103% in test [2] and 148% in test [3]. Further, the figures for the fluorescence slope in test [4] and in test [6] were -0.511 (inactive) and 0.00345 (inactive), respectively. Also, the NADPH fluorescence slope in test [5] is -9.1e-05 (inactive).

In the case of `CCOC(=O)CSc1nc2ccccc2c(=O)n1NC(=O)c1ccccc1`, the cell count in test [1] is 472. Further, the inhibition in test [1] was -5.7% (inactive); in test [3], 10.7% (inactive); in test [7], 1.47% (inactive); in test [8], -19.8% (inactive). Moreover, in test [2], the inhibition of aggregation was -2% (inactive). The nuclei count was found to be 119% in test [2] and 92.2% in test [3]. The fluorescence slope in test [4] was -0.445 (inactive); in test [6], 0.00551 (inactive). In addition, the NADPH fluorescence slope in test [5] is 3.6e-06 (inactive).

Regarding `CCCN1C2=C(C(=O)CCC2)C(c2ccc(O)c(Br)c2)C2=C1CCCC2=O`, the cell count in test [1] was 736. Moreover, the inhibition in test [1] was -30.6% (inactive); in test [3], -7.3% (inactive); in test [7], 9.76% (inactive); in test [8], 17.2% (inactive). Also, the inhibition of aggregation in test [2] was 2% (inactive). Moreover, the nuclei count in test [2] is 97.2%; in test [3], 107%. Further, the values for the fluorescence slope in test [4] and in test [6] were -0.531 (inactive) and 0.00464 (inactive), respectively. Besides, in test [5], the NADPH fluorescence slope is -5.9e-05 (inactive).
